Results on nine molecules are retold here after ChEMBL document CHEMBL4428118, “Optimization of pyrimidinol antioxidants as mitochondrial protective agents: ATP production and metabolic stability” (Bioorg Med Chem, 2016).

For data set [1], the system named is GM15850. Briefly: Antioxidant activity in FRDA patient derived lymphocyte GM15850 assessed as inhibition of DEM-induced lipid peroxidation at 0.1 to 1 uM pre-incubated for 16 hrs followed by DEM addition for 120 mins by C11-BODIPY581/591 probe based flow cytometry relative to control. The class given is functional, cell-based. Particulars: Homo sapiens. The gist of the method:
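Cells seeded at 5 × 10^5 cells/mL in RPMI-1640 with 15% fetal calf serum and 2 mM glutamine. Compounds added 16 h at 37 °C, 5% CO2. Then 1 μM C11-BODIPY581/591 in phenol red-free medium, 30 min in the dark. 5 mM DEM for 120 min, PBS wash, FL1-H read (488 nm excitation). 10,000 events. Green median fluorescence reported as % of DEM-treated control, n = 3.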

The subject of data set [2] is GM15850. Briefly: Antioxidant activity in FRDA patient derived lymphocyte GM15850 assessed as suppression of DEM-induced intracellular ROS levels at 2.5 uM pre-incubated for 16 hrs followed by DEM addition for 80 mins by DCFH-DA probe based flow cytometry. The class given is functional, cell-based. To be noted: Homo sapiens. The gist of the method:
(§1)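 Cells (5 × 10^5) pretreated with compound 16 h at 37 °C, then 5 mM DEM for 80 min. Washed, then 10 μM DCFH-DA in PBS with 20 mM glucose for 25 min at 37 °C in the dark. DCF read on FL1-H, 10,000 events. Median fluorescence given as % of DEM-treated control. Duplicates, three independent runs.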

The subject of data set [3] is GM15850. Briefly: Antioxidant activity in FRDA patient derived lymphocyte GM15850 assessed as suppression of DEM-induced intracellular ROS levels at 100 nM pre-incubated for 16 hrs followed by DEM addition for 80 mins by DCFH-DA probe based flow cytometry. The data set is classed as functional, cell-based. To be noted: Homo sapiens. The gist of the method: as §1
Data set [4] has as its system GM15850. Briefly: Antioxidant activity in FRDA patient derived lymphocyte GM15850 assessed as suppression of DEM-induced intracellular ROS levels pre-incubated for 16 hrs followed by DEM addition for 80 mins by DCFH-DA probe based flow cytometry. The class given is functional, cell-based. To be noted: Homo sapiens. The essentials:
as §1

In data set [5] the test system is GM15850. Briefly: Inhibition of DEM-induced collapse of mitochondrial membrane potential in FRDA patient derived lymphocyte GM15850 assessed as intact mitochondrial membrane potential at 100 nM pre-incubated for 16 hrs followed by DEM addition for 120 mins by TMRM dye based flow cytometry (reference value: 91.3 %). The data set is classed as functional, Homo sapiens. Also noted: scale not given: the % may be the effect or the level left. The gist of the method:
(§2)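 Cells (5 × 10^5) pretreated with or without compound for 16 h, then 5 mM DEM for 120 min. Stained with 250 nM TMRM in PBS with 20 mM glucose, 15 min at 37 °C in the dark. FL2-H read, 10,000 events, % cells with high TMRM uptake (intact potential). FCCP as uncoupler control. Means ± SEM of independent experiments run in duplicate.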

For data set [6], the system named is GM15850. Put plainly: Inhibition of DEM-induced collapse of mitochondrial membrane potential in FRDA patient derived lymphocyte GM15850 assessed as intact mitochondrial membrane potential at 1000 nM pre-incubated for 16 hrs followed by DEM addition for 120 mins by TMRM dye based flow cytometry (reference value: 91.3 %). The class given is functional, Homo sapiens. Also noted: scale not given: the % may be the effect or the level left. The essentials:
as §2

Data set [7] deals with GM15850. Put plainly: Inhibition of DEM-induced collapse of mitochondrial membrane potential in FRDA patient derived lymphocyte GM15850 assessed as intact mitochondrial membrane potential at 2500 nM pre-incubated for 16 hrs followed by DEM addition for 120 mins by TMRM dye based flow cytometry (reference value: 91.3 %). The data set is classed as functional, Homo sapiens. Also noted: scale not given: the % may be the effect or the level left. The essentials: as §2

Data set [8] relates to GM15850. Put plainly: Inhibition of DEM-induced collapse of mitochondrial membrane potential in FRDA patient derived lymphocyte GM15850 assessed as intact mitochondrial membrane potential pre-incubated for 16 hrs followed by DEM addition for 120 mins by TMRM dye based flow cytometry. The class given is functional, cell-based. To be noted: Homo sapiens. The gist of the method:
as §2

The subject of data set [9] is GM15850. Put plainly: Effect on mitochondrial membrane potential in FRDA patient derived lymphocyte GM15850 incubated for 16 hrs by TMRM dye based flow cytometry. The data set is classed as cell-based. To be noted: human, gm15850, 16 h.
Data set [10] concerns GM15850. Put plainly: Increase in total intracellular ATP levels in FRDA patient derived lymphocyte GM15850 grown in galactose medium at 1 uM after 48 hrs by luciferin-luciferase reaction based bioluminescence assay relative to control. The class given is functional, Homo sapiens. The essentials: (§3)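 Cells at 2 × 10^5 cells/mL in glucose-free RPMI with 25 mM galactose, 10% dialyzed FBS and 2 mM glutamine. Compound exposure 48 h at 37 °C, 5% CO2. Total ATP read by luciferin-luciferase bioluminescence. Expressed as % of untreated control, mean of at least three independent runs; Student's t-test, p ≤ 0.05 versus vehicle.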

For data set [11], the system named is GM15850. Put plainly: Increase in total intracellular ATP levels in FRDA patient derived lymphocyte GM15850 grown in galactose medium at 5 uM after 48 hrs by luciferin-luciferase reaction based bioluminescence assay relative to control. The class given is functional, Homo sapiens. The essentials: as §3
Data set [12] relates to GM15850. Briefly: Increase in total intracellular ATP levels in FRDA patient derived lymphocyte GM15850 grown in galactose medium at 20 uM after 48 hrs by luciferin-luciferase reaction based bioluminescence assay relative to control. The class given is functional, Homo sapiens. The essentials:
as §3

The test system of data set [13] is GM15850. Put plainly: Cytoprotective activity against DEM induced oxidative stress in FRDA patient derived lymphocyte GM15850 assessed as cell viability at 0.5 uM pre-incubated for 16 hrs followed by DEM addition for 6 hrs by calcein AM/EthD-1 staining based flow cytometry. The data set is classed as functional. To be noted: Homo sapiens. The essentials: (§4)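 Seeding 5 × 10^5 cells/mL, compound for 16 h at 37 °C, then 5 mM DEM for 6 h. Cells washed, resuspended in PBS with 25 mM galactose. Stained with 0.1 μM calcein AM and 0.1 μM EthD-1, 15 min at 37 °C in the dark. FL1-H/FL2-H read, 10,000 events. Viability relative to DMSO vehicle control.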

Data set [14] concerns GM15850. Put plainly: Cytoprotective activity against DEM induced oxidative stress in FRDA patient derived lymphocyte GM15850 assessed as cell viability at 0.1 uM pre-incubated for 16 hrs followed by DEM addition for 6 hrs by calcein AM/EthD-1 staining based flow cytometry. The class given is functional. To be noted: Homo sapiens. The essentials: as §4
Data set [15] in a line: Stability in bovine liver microsomes assessed as drug recovery at 25 uM after 30 mins in presence of beta-NADPH by HPLC analysis. Particulars: cattle, read-out: Drug recovery. The class given is ADME, Bos taurus, Microsome. The gist of the method: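 Freshly prepared bovine liver microsomes at 1 mg/mL protein in 50 mM phosphate buffer pH 7.4 with 5 mM MgCl2. Compound at 25 μM final, reaction started with 1 mM β-NADPH, 30 min at 37 °C, stopped with propanol. Control was deactivated microsomes without NADPH. Reversed-phase HPLC with fluorene internal standard. Reported as % remaining versus control, quadruplicate.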

Data set [16] deals with GM15850. Put plainly: Increase in total intracellular ATP levels in FRDA patient derived lymphocyte GM15850 grown in galactose medium after 48 hrs by luciferin-luciferase reaction based bioluminescence assay. Particulars: Homo sapiens. The data set is classed as functional, cell-based. The gist of the method:
as §3

Calls of active or inactive are those of the source. No cut-off for these calls is given here.

With `CCCCCCCCCCCCCCCCc1nc(N2CCCCC2)nc(OC2CCC2)c1O`, the result in data set [1], in data set [3], in [13] and in data set [14] was inactive. Further, in data set [2], the outcome was Active. The Activity entry in [4] is “Dose-dependent effect”; in [5], 7.8%; in data set [6] it was 32.4%; in [7], 62.3%; in data set [8] it was “Dose-dependent effect”; in data set [9] it was “Non-Toxic”. Also, the Activity amounted to 99% in [10], 106% in [11] and 100% in data set [12]. In addition, the remaining at 0.5 h, 25 µM in data set [15] came to 72%.
On to `CCCCCCCCCCCCCCCOc1nc(N2CCC2)nc(C)c1O`, for which the outcome in data set [1], in data set [3] and in [13] was Active. Moreover, the Activity is 88.9% in data set [5]; 82.7% in [6]; 77.2% in [7]; “Dose-dependent effect” in [8]; “Non-Toxic” in [9]; 96% in data set [10]. The results for the Activity in [11], in data set [12] and in [16] were 68%, 11% and “Dose-dependent effect”, respectively. Also, the result in data set [14] was inactive. Also, in [15], the remaining at 0.5 h, 25 µM came to 62%.
As to `CCCCCCCCCCCCCCCCc1nc(N2CCC2)nc(C)c1O`, the result in data set [1], in [3] and in data set [13] was Active. Moreover, the Activity was 91.1% in [5]; 86.5% in [6]; 83.3% in data set [7]; “Dose-dependent effect” in data set [8]; “Non-Toxic” in data set [9]; 109% in data set [10]. The Activity is listed as 98% in data set [11] and 60% in [12]. Besides, in data set [14], the result was inactive. Besides, the remaining at 0.5 h, 25 µM in data set [15] worked out at 57%.
Regarding `CCCCCCCCCCCCCCCCc1nc(N2CCC2)nc(OC2CCC2)c1O`, the outcome in data set [1], in data set [3], in data set [13] and in [14] was inactive. In data set [2], the result was Active. Also, the Activity result in data set [4] was “Dose-dependent effect”; in data set [5], 55%; in data set [6], 66.6%; in data set [7] it was 83.4%; in [8] it was “Dose-dependent effect”; in data set [9], “Non-Toxic”. Besides, the Activity in data set [10] came out at 98%; in data set [11], 112%; in data set [12] it was 103%. The remaining at 0.5 h, 25 µM in data set [15] turned out to be 65%.
Regarding `CCCCCCCCCCCCCCCCc1nc(N2CCCC2)nc(OC2CCC2)c1O`, the outcome in [1], in [3], in [13] and in [14] was inactive. Further, the outcome in [2] was Active. Besides, the Activity entry is “Dose-dependent effect” in data set [4]; 42.5% in data set [5]; 52.3% in [6]; 70.4% in data set [7]; “Dose-dependent effect” in data set [8]; “Non-Toxic” in data set [9]. Moreover, the Activity in data set [10] worked out at 98%; in data set [11] it was 107%; in data set [12] it was 102%. The remaining at 0.5 h, 25 µM in [15] came to 72%.
Consider `CCCCCCCCCCCCCCCCc1nc(N2CCC2)nc(OC(C)C)c1O`, for which the result in data set [1], in [3] and in data set [13] was Active. The Activity was 91.5% in data set [5]; 90.4% in data set [6]; 87.5% in data set [7]; “Dose-dependent effect” in [8]; “Non-Toxic” in data set [9]; 106% in [10]. The Activity in data set [11] is recorded as 109%; in data set [12], 95%. Further, in data set [14], the result was inactive. The remaining at 0.5 h, 25 µM in data set [15] stood at 76%.
As to `CCCCCCCCCCCCCCCCc1nc(N(C)C)nc(OC)c1O`, the outcome in [1] and in [3] was Active. Moreover, the Activity in [5] was 92%; in [6] it was 88.3%; in data set [7] it was 85.8%; in data set [8], “Dose-dependent effect”; in data set [9] it was “Non-Toxic”; in data set [10], 115%. Further, the Activity in data set [11] is reported as 107%; in [12], 88%. In addition, in data set [14], the outcome was inactive. In addition, in data set [15], the remaining at 0.5 h, 25 µM is 46%.
Turning to `CCCCCCCCCCCCCCCCc1nc(N2CCC2)nc(OCC)c1O`, the result in data set [1], in data set [3] and in [13] was Active. For the same molecule, the Activity in [5] was 88.9%; in data set [6], 87.6%; in [7] it was 88%; in [8] it was “Dose-dependent effect”; in data set [9] it was “Non-Toxic”; in data set [10], 100%. The Activity in [11] turned out to be 108%; in [12], 96%. Moreover, the outcome in [14] was inactive. For the same molecule, the remaining at 0.5 h, 25 µM in [15] is 54%.
As for `CCCCCCCCCCCCCCCCc1nc(N2CCC2)nc(OC)c1O`, the outcome in data set [1], in data set [3] and in data set [13] was Active. In addition, the Activity in data set [5] is 90.5%; in data set [6], 88.8%; in data set [7], 86.8%; in [8], “Dose-dependent effect”; in data set [9], “Non-Toxic”; in [10], 102%. For the same molecule, the Activity in [11] was 109%; in data set [12], 74%. Besides, the result in data set [14] was inactive. Further, in [15], the remaining at 0.5 h, 25 µM stood at 58%.
